Data set [1] deals with 3',5'-cyclic-AMP phosphodiesterase 4B (Homo sapiens, UniProt Q07343). The data set is described as follows: Inhibition of full length human recombinant PDE4B1 using [3H]-cAMP as substrate by scintillation proximity assay. For orientation: Scintillation proximity formats need no separation of bound from free tracer.
Data set [2] deals with Trypanosoma brucei brucei. Briefly: Antitrypanosomal activity against suramin-sensitive Trypanosoma brucei brucei Squib427 assessed as inhibition of parasite growth. The format is functional, organism-based. The procedure, abridged:
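Bloodstream-form trypomastigotes of Squib-427 were grown at 37 °C and 5% CO₂ in Hirumi-9 medium with 10% FCS. Compounds came from 20 mM DMSO stocks, pre-diluted 2- or 4-fold serially in DMSO, then diluted in demineralized water; final DMSO was <1%. Results were reported as −logEC₅₀ with n = 2.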

Data set [3] is described as follows: Cytotoxicity against human MRC5 cells assessed as growth inhibition. The class given is cell-based. The procedure, abridged:
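MRC-5 fibroblasts were grown at 37 °C and 5% CO₂ in Hirumi-9 medium with 10% FCS. Compounds came from 20 mM DMSO stocks, serially pre-diluted 2- or 4-fold in DMSO, then in demineralized water; final DMSO was <1%. Results were reported as −logCC₅₀ with n = 2.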

Data set [4] is described as follows: Selectivity index, ratio of CC50 for human MRC5 cells to EC50 for suramin-sensitive Trypanosoma brucei brucei Squib427. The format is toxicity, cell-based. The settings on record: read-out: Ratio CC50/EC50. The procedure, abridged:
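The index was calculated as CC₅₀ in MRC-5 fibroblasts divided by EC₅₀ against T. b. brucei. Both came from parallel assays in Hirumi-9 medium with 10% FCS at 37 °C and 5% CO₂, each n = 2.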

Data set [5] deals with T1, Class 1 phosphodiesterase PDEB1 (Trypanosoma brucei, UniProt Q8WQX9).
T1 sequence (Q8WQX9 whole entry): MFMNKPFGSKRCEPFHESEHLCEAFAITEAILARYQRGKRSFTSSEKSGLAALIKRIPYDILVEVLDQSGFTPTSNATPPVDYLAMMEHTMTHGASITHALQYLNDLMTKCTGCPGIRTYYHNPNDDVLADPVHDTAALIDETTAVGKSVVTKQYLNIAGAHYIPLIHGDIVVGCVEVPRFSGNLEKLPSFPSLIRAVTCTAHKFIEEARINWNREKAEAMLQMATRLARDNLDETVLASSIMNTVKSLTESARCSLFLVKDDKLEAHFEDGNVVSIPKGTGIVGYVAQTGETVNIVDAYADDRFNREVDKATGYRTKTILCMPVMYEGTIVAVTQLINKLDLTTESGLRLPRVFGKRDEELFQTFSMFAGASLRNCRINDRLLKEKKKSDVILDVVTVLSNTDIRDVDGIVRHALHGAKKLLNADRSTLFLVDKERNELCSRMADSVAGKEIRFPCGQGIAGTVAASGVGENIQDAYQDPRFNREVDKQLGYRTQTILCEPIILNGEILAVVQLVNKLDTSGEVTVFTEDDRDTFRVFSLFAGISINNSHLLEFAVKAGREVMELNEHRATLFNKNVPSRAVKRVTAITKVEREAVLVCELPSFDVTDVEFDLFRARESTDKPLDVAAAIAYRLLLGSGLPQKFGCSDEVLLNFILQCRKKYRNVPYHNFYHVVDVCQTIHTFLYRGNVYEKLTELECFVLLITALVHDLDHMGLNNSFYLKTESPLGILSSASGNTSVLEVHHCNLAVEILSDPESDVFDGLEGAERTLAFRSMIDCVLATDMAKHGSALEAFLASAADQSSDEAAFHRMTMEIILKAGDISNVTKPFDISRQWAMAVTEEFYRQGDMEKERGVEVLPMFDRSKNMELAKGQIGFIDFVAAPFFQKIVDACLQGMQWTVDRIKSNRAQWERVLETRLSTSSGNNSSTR
Briefly: Inhibition of recombinant Trypanosoma brucei PDEB1 using [3H]-cAMP as substrate after 15 mins by scintillation proximity assay. The essentials: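 Inhibition of TbrPDEB1-mediated [³H]-cAMP hydrolysis was read by scintillation proximity assay. Each analog was run in at least two independent experiments.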

The nature of data set [6]: Selectivity ratio of IC50 for Trypanosoma brucei recombinant PDEB1 to IC50 for full length human recombinant PDE4B1.
A short description of data set [7]: Solubility of compound in 0.05 M phosphate buffer at pH 7.4. The class given is physicochemical.

3',5'-cyclic-AMP phosphodiesterase 4B, sequence (Q07343 whole entry): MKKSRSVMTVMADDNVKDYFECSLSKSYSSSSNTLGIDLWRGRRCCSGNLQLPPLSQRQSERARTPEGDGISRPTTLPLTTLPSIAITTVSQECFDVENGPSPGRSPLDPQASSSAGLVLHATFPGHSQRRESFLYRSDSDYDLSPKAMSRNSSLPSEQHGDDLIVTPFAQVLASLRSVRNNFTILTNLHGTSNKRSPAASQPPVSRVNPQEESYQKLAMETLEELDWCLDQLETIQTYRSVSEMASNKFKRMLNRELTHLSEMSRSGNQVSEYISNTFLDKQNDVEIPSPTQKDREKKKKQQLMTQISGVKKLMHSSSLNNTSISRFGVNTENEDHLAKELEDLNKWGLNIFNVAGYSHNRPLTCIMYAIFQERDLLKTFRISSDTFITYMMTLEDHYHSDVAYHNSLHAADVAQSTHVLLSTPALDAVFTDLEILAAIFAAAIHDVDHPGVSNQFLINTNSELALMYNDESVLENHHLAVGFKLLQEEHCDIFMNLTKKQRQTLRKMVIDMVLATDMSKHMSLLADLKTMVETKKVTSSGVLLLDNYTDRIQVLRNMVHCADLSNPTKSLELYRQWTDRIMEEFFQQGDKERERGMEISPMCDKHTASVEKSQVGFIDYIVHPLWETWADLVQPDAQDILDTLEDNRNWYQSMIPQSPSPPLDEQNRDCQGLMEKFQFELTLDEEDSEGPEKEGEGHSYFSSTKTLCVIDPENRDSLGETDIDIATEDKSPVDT

Consider `COc1ccc(C2=NN(C3CCCCCC3)C(=O)[C@@H]3CC=CC[C@H]23)cc1OCCCCOc1ccc(-c2nnnn2C)cc1` (racemic), for which the IC50 (in general, the concentration that gives 50% inhibition) is 0.631 nM in data set [1] and 10 nM in data set [5]. Besides, in data set [2], the EC50 – broadly, the midpoint of the concentration-response curve – is 501 nM. Also, the cytotoxic concentration (CC50) (in general, the concentration giving 50% cytotoxicity) in data set [3] was > 63100 nM. Moreover, the selectivity ratio in data set [4] is > 125. In addition, the Ratio IC50 in data set [6] was 16. For the same molecule, the solubility (usually the concentration that dissolves in the medium under given conditions) in data set [7] was < 2 µM.
Take `COc1ccc(C2=NN(C3CCCCCC3)C(=O)[C@@H]3CC=CC[C@H]23)cc1OCCCCOc1ccc(-c2nnn(C)n2)cc1` (racemic): the values for the IC50 in data set [1] and in data set [5] were 0.501 nM and 3.16 nM, respectively. Also, the EC50 in data set [2] is 251 nM. The CC50 in data set [3] is > 63100 nM. For the same molecule, in data set [4], the selectivity ratio was > 251. The Ratio IC50 in data set [6] is 6. In addition, the solubility in data set [7] is < 2 µM.
Turning to `COc1ccc(C2=NN(C3CCCCCC3)C(=O)[C@@H]3CC=CC[C@H]23)cc1OCc1ccncc1` (racemic), the EC50 in data set [2] was 1260 nM. In addition, in data set [3], the 50% cytotoxic concentration (CC50) is 15800 nM. The selectivity ratio in data set [4] was 12.6. Also, in data set [5], the half-maximal inhibitory concentration (IC50) is 158 nM.
The matching figures for `COc1cc(COc2cc(C3=NN(C4CCCCCC4)C(=O)[C@@H]4CC=CC[C@H]34)ccc2OC)cc(OC)c1` (racemic): 1000 nM, 12600 nM, 12.6 and 126 nM.
In the case of `COc1ccc(C2=NNC(=O)[C@@H]3CC=CC[C@H]23)cc1OC` (racemic), the IC50 in data set [5] is 12600 nM.
Take `COc1ccc(C2=NN(C3CCCCCC3)C(=O)[C@@H]3CCCC[C@H]23)cc1OC` (racemic): the IC50 in data set [5] is 1580 nM.
For the molecule `COc1ccc(C2=NN(C3CCCCCC3)C(=O)[C@@H]3CC=CC[C@H]23)cc1OCCCCOc1ccc(-n2ccnc2)cc1` (racemic), the figures for the IC50 in data set [1] and in data set [5] were 0.2 nM and 12.6 nM, respectively. Also, the EC50 in data set [2] was 1000 nM. The cytotoxic concentration (CC50) in data set [3] was 39800 nM. For the same molecule, the selectivity ratio in data set [4] worked out at 40. Also, in data set [6], the Ratio IC50 is 63.
With `COc1ccc(C2=NN(C3CCCCCC3)C(=O)[C@@H]3CC=CC[C@H]23)cc1OCc1ccccn1` (racemic), the 50% inhibitory concentration (IC50) in data set [5] was 100 nM.
As for `COc1ccc(C2=NN(C3CCCCCC3)C(=O)[C@@H]3CC=CC[C@H]23)cc1OCCCCCc1ccccc1` (racemic), the EC50 in data set [2] was 5010 nM. The CC50 in data set [3] is > 63100 nM. Further, in data set [4], the selectivity ratio was > 13. In data set [5], the IC50 was 63.1 nM.
As for `COc1ccc(C2=NN(C3CCCCCC3)C(=O)[C@@H]3CC=CC[C@H]23)cc1OCCc1ccc(N(C)C)cc1` (racemic), in data set [2], the EC50 was 1000 nM. For the same molecule, the half-maximal cytotoxic concentration (CC50) in data set [3] was > 63100 nM. Moreover, the selectivity ratio in data set [4] was > 63. For the same molecule, the concentration for half-maximal inhibition (IC50) in data set [5] is 63.1 nM.
`COCCOc1cc(C2=NN(C3CCCCCC3)C(=O)[C@@H]3CC=CC[C@H]23)ccc1OC` (racemic): in data set [2], the EC50 is 794 nM. In addition, the 50% cytotoxic concentration (CC50) in data set [3] was 25100 nM. For the same molecule, the selectivity ratio in data set [4] amounted to 32. Besides, in data set [5], the 50% inhibitory concentration (IC50) was 79.4 nM.
Regarding `COc1ccc(C2=NN(C3CCCCCC3)C(=O)[C@@H]3CC=CC[C@H]23)cc1` (racemic), the half-maximal inhibitory concentration (IC50) in data set [5] is 3980 nM.
Regarding `COc1ccc(CCOc2cc(C3=NN(C4CCCCCC4)C(=O)[C@@H]4CC=CC[C@H]34)ccc2OC)cc1` (racemic), in data set [2], the EC50 is 1260 nM. The half-maximal cytotoxic concentration (CC50) in data set [3] is > 63100 nM. Besides, the selectivity ratio in data set [4] was > 50. In addition, the half-inhibitory concentration (IC50) in data set [5] is 63.1 nM.
`COc1ccc(-c2nn(C3CCCCCC3)c(=O)c3ccccc23)cc1OC`: the half-inhibitory concentration (IC50) in data set [5] was > 10000 nM.
As to `COc1ccc(C2=NN(C3CCCCCC3)C(=O)[C@@H]3CC=CC[C@H]23)cc1OC` (racemic), the IC50 in data set [1] is 0.631 nM; in data set [5], 316 nM. Moreover, in data set [6], the Ratio IC50 was determined as 501.
Consider `COc1ccc(C2=NN(C3CCCCCC3)C(=O)[C@@H]3CC=CC[C@H]23)cc1OCc1cccc(OC)c1OC` (racemic), for which the 50% effective concentration (EC50) in data set [2] is 1580 nM. Besides, the CC50 in data set [3] is 3980 nM. Besides, in data set [4], the selectivity ratio stood at 2.5. Besides, the concentration for half-maximal inhibition (IC50) in data set [5] was 79.4 nM.
Turning to `COc1cccc(C2=NN(C3CCCCCC3)C(=O)[C@@H]3CC=CC[C@H]23)c1` (racemic), the 50% inhibitory concentration (IC50) in data set [5] is 100000 nM.
As to `COc1ccc(C2=NN(C3CCCCCC3)C(=O)[C@@H]3CC=CC[C@H]23)cc1OCCCCn1cnc2ncncc21` (racemic), the values for the half-inhibitory concentration (IC50) in data set [1] and in data set [5] were 1.58 nM and 15.8 nM, respectively. Besides, the EC50 in data set [2] was 200 nM. In data set [3], the CC50 is 39800 nM. In addition, the selectivity ratio in data set [4] was 200. The Ratio IC50 in data set [6] is 10.
As for `COc1ccc(C2=NN(C3CCCCCC3)C(=O)[C@@H]3CC=CC[C@H]23)cc1OCCCCOc1ccc(C(=O)O)cc1` (racemic), the figures for the IC50 in data set [1] and in data set [5] were 0.316 nM and 316 nM, respectively. In addition, the Ratio IC50 in data set [6] worked out at 1000.
With `COc1ccc(C2=NN(C(C)C)C(=O)[C@@H]3CCCC[C@H]23)cc1OC` (racemic), the half-inhibitory concentration (IC50) in data set [5] is 2000 nM.
`COc1ccc(C2=NN(C3CCCCCC3)C(=O)[C@@H]3CC=CC[C@H]23)cc1OCCO` (racemic): the EC50 in data set [2] is 2000 nM. Also, the half-maximal cytotoxic concentration (CC50) in data set [3] was 31600 nM. Also, in data set [4], the selectivity ratio amounted to 16. Besides, the IC50 in data set [5] was 100 nM.
On to `COc1ccc(C2=NN(C3CCCCCC3)C(=O)CC2)cc1OC`, for which the 50% inhibitory concentration (IC50) in data set [5] is 10000 nM.

Values taken from ChEMBL document CHEMBL3763060, “Synthesis and evaluation of analogs of the phenylpyridazinone NPD-001 as potent trypanosomal TbrPDEB1 phosphodiesterase inhibitors and in vitro trypanocidals” (Bioorg Med Chem, 2016).
